Screens from PubChem.
Only some compounds are listed: those with a hit (about 4% of all), similar ones and a draw of the others.
hiPSC survival – hiPSC single-cell survival enhancement; AID 602274; ATPlite luminescence; 100% = ROCK inhibitor wells, 0% = DMSO; survival enhancement, % at 20 µM; hit rate 0.044% among 360,000; in the data active means survival enhancement above about 18%;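 further: cells exposed to compounds for 16 hours before the ATP read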
GRIN3A LBD mod – modulators (binders) of human NR3A ligand-binding domain | Tm shift relative to glycine control, % at 25 µM | hit rate 2.5% among 340,000 | AID 1259313 | NR3A LBD differential scanning fluorimetry, Tm shift; 0% = protein alone, 100% = glycine-bound protein;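 active means melting temperature shift of at least 10% of the positive control shift, at one fixed dose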
H9c2 protect – modulators protecting cardiomyocytes from myocardial damage; H9c2 cardiomyocytes, H2O2 injury protection, ATPLite, 2 h; hit rate 0.63% among 360,000; protection from H2O2 cell death, % at 20 µM;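 active means compounds giving at least 50% protection of heart cells from peroxide-induced death in the single-dose screen, raw or plate-pattern-corrected value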;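 further: 0% = DMSO wells with peroxide and 100% = DMSO wells without peroxide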
FAS-TE inh – inhibitors of human fatty acid synthase thioesterase domain | P49327 | recombinant FAS-TE, OMFH fluorogenic substrate, fluorescence endpoint | inhibition, % at 15 µM | hit rate 0.67% among 360,000 | AID 602261;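 active means compounds whose normalised, plate-corrected inhibition of enzyme fluorescence in the single-dose primary screen is 50% or more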;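 further: 0% = DMSO with enzyme and 100% = substrate without enzyme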
SENP1 inh – blocks the human SENP1 SUMO protease catalytic domain; Q9P0U3; recombinant SENP1 catalytic domain, CyPet-SUMO1-YPet FRET cleavage; inhibition, % at 10 µM; hit rate 0.21% among 360,000; AID 624204;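 active means inhibition at least 30% at 10 µM, raw YFP signal under a set limit, fluorescence ratio 0.5 to 1.5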;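 further: 0% = enzyme with DMSO and 100% = no enzyme wells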
Target sequence (Q9P0U3 419-644 limits assumed): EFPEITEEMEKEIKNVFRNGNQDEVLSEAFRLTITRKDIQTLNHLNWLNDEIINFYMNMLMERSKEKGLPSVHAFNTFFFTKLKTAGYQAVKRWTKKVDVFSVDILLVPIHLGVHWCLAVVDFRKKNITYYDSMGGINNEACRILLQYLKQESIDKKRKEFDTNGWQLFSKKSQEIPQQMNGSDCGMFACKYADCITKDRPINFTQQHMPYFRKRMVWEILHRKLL
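Material: hSENP1 catalytic domain, recombinant; medium: Tris pH 8 with BME, BSA, NP40 and catalase; compound: single concentration of 10 µM compound, 0.5% DMSO final; technique: FRET read of cyan and yellow fluorescence; timing: 50 min enzyme reaction, room temperature, light-protected; reagent: SFCypet-SUMO1-SFYpet substrate at 25 nM; control set: no-enzyme low, enzyme-DMSO high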
Arr AP2 block – human beta-arrestin and AP2 interaction inhibition; AID 504490; FITC-arrestin peptide / GST-AP2 beads, flow cytometry; AP2 beta2 appendage carries R879A mutation; inhibition, % at 10 µM; hit rate 0.31% among 340,000;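 active means inhibition above a set limit, near 3 SD of compounds lacking own fluorescence, cut at about 54% in these data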;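 further: plate controls were DMSO wells for no effect and 5 µM unlabelled arrestin peptide for full effect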
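System: GST-AP2 R879A glutathione beads; medium: PBS, Tween 20 0.05%, BSA 0.1%; reagent: fluorescein-tagged arrestin peptide at 50 nM final; schedule: pre-incubation 12 min, peptide binding 1 h, room temperature; detection: flow cytometry, FL1 (488/535 nm); read-out: inhibition as reduced fluorescein signal on beads, percent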
Numbers without * were called inactive; · = not tested or not shown.

SMILES | hiPSC survival | GRIN3A LBD mod | H9c2 protect | FAS-TE inh | SENP1 inh | Arr AP2 block
Cc1cccc(NS(=O)(=O)c2cccc(C(=O)NCC(c3ccco3)N3CCCCC3)c2)c1 (configuration not stated) | 2.6 | -4.4 | 2.1 | 4.9 | -1.4 | 8.0
O=c1cc(-c2ccccc2)[nH]c2cc(Cl)ccc12 | 0.5 | 0.7 | -3.8 | -7.2 | 0.0 | 27.1
Cc1cccc(-n2c(SCC(N)=O)nc3c(c2=O)C2(CCCC2)Cc2ccccc2-3)c1 | -1.3 | -18.4 | -4.5 | 42.2 | 1.5 | 19.6
COc1cccc(C(=O)Nc2ccccc2)c1 | -0.3 | 25.9* | -3.9 | 3.4 | 1.0 | 3.4
O=C(Nc1cccc(-c2csc(Nc3ccc(Cl)cc3)n2)c1)c1cccc(C(F)(F)F)c1 | 6.1 | 26.3* | -10.8 | 47.5 | -0.4 | 29.5
Cc1ccc(-c2cc(C(=O)N/N=C/c3c[nH]c4ccccc34)[nH]n2)cc1 | -1.4 | 27.3* | -6.5 | 26.8 | -1.9 | 0.8
Cc1cc2nc(-c3ccc(SCC(=O)Nc4nccs4)nc3)[nH]c2cc1C | -1.3 | -0.5 | -7.0 | -11.5 | -3.1 | 2.0
Cc1ccc(NC(=S)NCc2ccc3[nH]c4c(c3c2)CCCC4)cc1 | -3.1 | 11.0* | -15.0 | 9.8 | -26.1 | 5.5
COc1ccc(Nc2nc(C(=O)N3CCc4ccccc4C3)cs2)cc1 | 0.8 | -23.0 | 1.0 | 14.5 | 4.2 | -15.0
COc1ccc(-c2ccoc2)cc1[C@H]1[C@H]2C=CC[C@@H](C)[C@@H]2C(=O)N1Cc1ccccc1 | -2.0 | 14.3* | -1.4 | 22.9 | -4.2 | -0.3
CC1=C(C(=O)N(C)C)CC(CC(=O)NC2CCCCC2)C(=O)N1CCCN1CCCC1=O (configuration not stated) | 0.7 | · | 7.2 | -5.2 | -0.9 | ·
O=C(O)c1ccc(N/N=C/C=C/c2ccccc2[N+](=O)[O-])cc1 | -0.1 | 1.9 | 9.1 | -4.3 | 1.3 | 31.1
NC(=O)c1c(/N=C/c2cccnc2)sc2c1CCCC2 | -0.3 | 11.0* | 4.2 | 0.1 | -1.6 | 3.7
COCCNC(=O)C1CCCN(C(=O)Cc2ccc(F)cc2)CC1 (configuration not stated) | 2.4 | · | -3.4 | -11.4 | 0.5 | ·
Oc1ccccc1N=N/C(=N/Nc1ccccc1O)c1ccccc1 | 1.1 | -3.9 | 12.8 | -4.4 | 2.5 | 8.6
CSCCC(C(=O)Nc1c(C)cccc1C)n1c(-c2ccc(C(F)(F)F)cc2)nc2ccccc21 (configuration not stated) | · | · | · | · | -1.1 | ·
Cc1cccc(N2C(=O)c3cccc4c(N5CCCCC5)c([N+](=O)[O-])cc(c34)C2=O)c1C | -1.1 | -3.3 | -6.3 | 21.1 | 4.1 | 7.7
O=C(N/N=C/c1cn(-c2cccs2)nc1-c1ccccc1)c1ccccc1Br | -2.3 | 10.8* | 0.0 | 31.1 | 1.5 | -2.3
COc1ccccc1N1CCN(S(=O)(=O)CCNC(=O)C(C)Oc2ccccc2)CC1 (configuration not stated) | -0.1 | · | -0.4 | -5.8 | 0.9 | ·
COc1cc(C)cc2oc(=O)c(CC(=O)N3CCN(C(=O)C4COc5ccccc5O4)CC3)c(C)c12 (configuration not stated) | -0.1 | -2.2 | 47.0* | 3.3 | -0.3 | -8.1
O=C(Nc1ccc(OCC(F)(F)C(F)F)c(C(F)(F)F)c1)c1ccc(Cl)cc1 | -0.6 | 31.5* | -29.0 | 37.9 | 0.7 | 3.6
Cc1ccc(S(=O)(=O)CCC(=O)NCc2ccc(Cl)cc2)cc1 | 0.1 | -2.8 | 4.6 | -2.2 | 2.7 | -7.8
CN(C)C(=O)/C=C\c1cn(-c2ccccc2)nc1-c1ccc2c(c1)OCCO2 | -3.0 | 0.4 | 51.7* | 0.9 | 2.9 | 1.4
C[C@H]1CN([C@@H](C)CO)S(=O)(=O)c2ccc(-c3ccccc3)cc2O[C@H]1CN(C)C(=O)C1CCC1 | 1.2 | · | 7.6 | 3.8 | 2.0 | ·
CSCCC(NS(=O)(=O)Cc1ccccc1)C(=O)NNc1ccccc1 (configuration not stated) | -1.1 | · | -0.8 | 0.2 | 0.1 | ·
SMILES | hiPSC survival | GRIN3A LBD mod | H9c2 protect | FAS-TE inh | SENP1 inh | Arr AP2 block
CCN(CC)S(=O)(=O)c1ccc(NS(=O)(=O)c2ccc(C)c(C)c2)cc1 | -1.1 | -8.4 | -3.0 | -0.5 | 0.1 | 35.4
O=C(Nc1cccc(Cl)c1)c1cc(S(=O)(=O)NCCc2ccc(Cl)cc2)ccc1F | -1.0 | 31.8* | -16.8 | 33.7 | -1.1 | 3.4
CC1=C(C(=O)N(C)C)CC(CC(=O)NCc2cccs2)C(=O)N1CCC1=CCCCC1 (configuration not stated) | -2.9 | · | 2.6 | 3.1 | 0.7 | ·
Cc1cccc(S(=O)(=O)c2c(N)n(/N=C/c3ccccc3)c3nc4ccccc4nc23)c1 | 0.3 | 1.8 | 10.3 | 25.2 | -2.5 | 18.8
COc1cccc(NC(=O)c2ccc(-c3ccccc3[N+](=O)[O-])o2)c1 | -2.0 | 27.6* | 8.2 | 20.4 | 0.4 | 16.2
COc1cccc(-c2cc(=O)c3cc(NC(=O)c4ccccc4)ccc3[nH]2)c1 | 5.4 | 26.2* | -1.5 | -7.7 | -2.6 | 7.9
COc1ccc(-c2cn[nH]c2-c2ccc(OCc3ccc([N+](=O)[O-])cc3)cc2O)cc1 | 1.3 | 30.4* | -2.7 | -4.9 | 1.6 | 0.9
CC(=O)Nc1cccc(-c2ccnc3c2CC(C(=O)NCCC(F)(F)F)O3)c1 (configuration not stated) | -0.7 | · | 1.5 | -6.0 | -2.9 | ·
COc1cccc(NC(=O)Nc2ccccc2C(N)=O)c1 | 2.0 | -6.3 | -1.2 | -2.6 | 2.4 | 20.3
CCN(CC)C(=O)c1cccc(-c2csc(C(C)(O)c3cccc(F)c3)n2)c1 (configuration not stated) | 1.5 | · | -8.8 | 3.4 | 1.0 | ·
Cn1c(=O)c(NCCc2ccccc2)c2c3c(cccc31)C(=O)c1ccccc1-2 | -1.4 | 42.7* | 46.0 | -221.8 | -23.7 | 41.5
CC(=O)Nc1cc(-c2ccccc2N(C)C)cn2c(-c3ccc(S(C)(=O)=O)cc3)cnc12 | -0.1 | · | 21.4 | -11.8 | -32.0 | ·
O=c1c2c3nc4ccccc4nc3n(/N=C/c3ccccn3)c2ncn1-c1ccccc1 | 1.7 | -1.3 | 35.3 | -1.7 | -46.4 | 37.0
O=C(O)c1ccccc1N/N=C/c1c(Sc2nnnn2-c2ccccc2)nc2ccccn2c1=O | -0.1 | 11.9* | -4.8 | -13.6 | 70.7* | 0.8
COc1ccc(C(=O)Nc2ccc3ccccc3c2)cc1OC | -0.9 | 7.8 | -0.2 | 9.3 | 0.1 | 11.3
Nc1ccc(-c2cc(-c3ccc(N)cc3)nc(-c3ccccc3)n2)cc1 | 1.8 | 25.2* | -3.8 | 1.0 | -49.6 | 5.3
O=C(NC(=S)Nc1ccccn1)c1ccc([N+](=O)[O-])cc1 | -0.9 | 11.1* | -13.5 | 6.5 | 0.0 | 26.7
Cc1cn([C@H]2C[C@H](O)[C@@H](CNCc3cccc(OC4CCCC4)c3)O2)c(=O)[nH]c1=O | -2.0 | · | -4.8 | -10.4 | 1.0 | ·
